The text below walks through data of ChEMBL document CHEMBL1122861, “Synthesis and activity profiles of novel cyclic opioid peptide monomers and dimers” (J Med Chem, 1985).

For experiment [1], the species on record is Cavia porcellus. In words: Tested for inhibition of electrically evoked contractions of the guinea pig ileum(GPI). In kind it is functional. The gist of the method:
(§1)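 Isolated tissue bioassay, electrically evoked contractions; inhibition measured. A log dose–response curve with [Leu5]enkephalin as standard was run on each ileum or vas preparation. Test-peptide IC50 values were normalized against that standard by a published procedure. Mean of three determinations ±SEM.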

The species entered for experiment [2] is Mus musculus. Briefly: Tested for inhibition of electrically evoked contractions of the mouse vas deferens(MVD). In kind it is functional. An outline of the steps: as §1
Experiment [3] has as its target Delta-type opioid receptor (Rattus norvegicus, UniProt P33533). Briefly: Displacement of [3H]DSLET from Opioid receptor delta 1 from rat brain homogenate. It is filed as tissue-based.
Experiment [4] deals with Mu-type opioid receptor (Rattus norvegicus, UniProt P33535). Briefly: Evaluated for its ability to displace [3H]DAGO binding to Opioid receptor mu 1 from rat brain homogenate. In kind it is tissue-based.
The species named for experiment [5] is Cavia porcellus. Briefly: Tested for sensitivity to naloxone in the guinea pig ileum assay. In kind it is functional. The gist of the method:
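Electrically stimulated guinea pig ileum. IC50 was determined with and without a fixed 5 nM naloxone. Ke for naloxone as antagonist was derived from the ratio of those IC50 values.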

Where a SMILES comes first, the peptide text is derived from it. Bridges are numbered along the chain shown (N, C = ends). [ ]: non-standard residue; d: D form. Orn = NCCC[C@H](N)C(=O)O Bounds are passed on as bounds.

Chain of Mu-type opioid receptor (P33535 whole entry): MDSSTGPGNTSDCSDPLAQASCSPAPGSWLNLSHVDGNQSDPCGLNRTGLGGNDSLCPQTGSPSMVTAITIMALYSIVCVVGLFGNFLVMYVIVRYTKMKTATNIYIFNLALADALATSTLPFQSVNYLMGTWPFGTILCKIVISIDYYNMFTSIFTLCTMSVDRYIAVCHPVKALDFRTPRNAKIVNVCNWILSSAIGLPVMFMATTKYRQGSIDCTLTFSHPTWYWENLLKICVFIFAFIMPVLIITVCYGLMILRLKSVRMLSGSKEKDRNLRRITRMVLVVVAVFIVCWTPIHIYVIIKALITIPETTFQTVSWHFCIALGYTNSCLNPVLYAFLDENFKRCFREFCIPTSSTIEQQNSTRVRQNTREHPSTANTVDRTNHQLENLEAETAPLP
Chain of Delta-type opioid receptor (P33533 whole entry): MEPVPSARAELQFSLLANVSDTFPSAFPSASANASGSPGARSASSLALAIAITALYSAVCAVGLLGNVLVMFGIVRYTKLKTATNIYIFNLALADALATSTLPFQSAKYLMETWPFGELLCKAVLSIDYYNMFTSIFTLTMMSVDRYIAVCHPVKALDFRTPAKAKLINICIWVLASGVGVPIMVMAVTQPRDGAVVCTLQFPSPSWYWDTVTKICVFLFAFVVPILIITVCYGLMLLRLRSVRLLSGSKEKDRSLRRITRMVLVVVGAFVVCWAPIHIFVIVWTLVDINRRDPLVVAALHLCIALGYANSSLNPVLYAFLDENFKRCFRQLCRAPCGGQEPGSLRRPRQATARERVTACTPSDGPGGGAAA

Usually IC50 stands for the concentration needed to halve the response being measured. A low value points to greater potency in that assay. By Ki is commonly meant a dissociation constant, usually derived from enzyme kinetics or from competition with a known ligand. A lower Ki goes with a stronger hold on the target. As to `NC(=O)[C@@H]1CCC(=O)NCCCC[C@@H](NC(=O)[C@@H](N)Cc2ccc(O)cc2)C(=O)N[C@@H](Cc2ccccc2)C(=O)N1` [listing 1 of 2 here], the IC50 in experiment [1] was determined as 2.93 nM; in experiment [2], 5.21 nM. In addition, the Ki is 4.36 nM in experiment [3] and 1.43 nM in experiment [4].

`NC(=O)[C@@H]1CCC(=O)NCCCC[C@@H](NC(=O)[C@@H](N)Cc2ccc(O)cc2)C(=O)N[C@@H](Cc2ccccc2)C(=O)N1` [listing 2 of 2 here]: in experiment [5], the Ke worked out at 1.8 nM.

As to `CC(C)C[C@@H]1NC(=O)[C@H](NC(=O)[C@@H](N)Cc2ccc(O)cc2)CCCNC(=O)C[C@@H](C(N)=O)NC1=O`, the IC50 was determined as 5410 nM in experiment [1] and 40400 nM in experiment [2]. In addition, the Ki in experiment [3] worked out at 8160 nM; in experiment [4] it was 6800 nM.

Turning to `NC(=O)[C@@H]1CCCCNC(=O)CC[C@@H](NC(=O)[C@@H](N)Cc2ccc(O)cc2)C(=O)N[C@@H](Cc2ccccc2)C(=O)N1` [listing 1 of 2 here], the IC50 in experiment [1] worked out at 7.99 nM; in experiment [2], 101 nM. Also, the Ki in experiment [3] is 49.3 nM; in experiment [4] it was 0.994 nM.

Take `NC(=O)[C@@H]1CCCCNC(=O)CC[C@@H](NC(=O)[C@@H](N)Cc2ccc(O)cc2)C(=O)N[C@@H](Cc2ccccc2)C(=O)N1` [listing 2 of 2 here]: in experiment [5], the Ke is on record as 0.81 nM.

Regarding `NC(=O)[C@@H]1CCCNC(=O)C[C@@H](NC(=O)[C@@H](N)Cc2ccc(O)cc2)C(=O)N[C@@H](Cc2ccccc2)C(=O)N[C@H](C(N)=O)CCCNC(=O)C[C@@H](NC(=O)[C@@H](N)Cc2ccc(O)cc2)C(=O)N[C@@H](Cc2ccccc2)C(=O)N1` [listing 1 of 2 here], the IC50 was found to be 1160 nM in experiment [1] and 579 nM in experiment [2]. Moreover, the Ki came out at 129 nM in experiment [3] and 85.9 nM in experiment [4].

In experiment [5], `NC(=O)[C@@H]1CCCNC(=O)C[C@@H](NC(=O)[C@@H](N)Cc2ccc(O)cc2)C(=O)N[C@@H](Cc2ccccc2)C(=O)N[C@H](C(N)=O)CCCNC(=O)C[C@@H](NC(=O)[C@@H](N)Cc2ccc(O)cc2)C(=O)N[C@@H](Cc2ccccc2)C(=O)N1` [listing 2 of 2 here] showed a Ke of 1.62 nM.

Consider `NC(=O)[C@@H]1CC(=O)NCCC[C@@H](NC(=O)[C@@H](N)Cc2ccc(O)cc2)C(=O)N[C@@H](Cc2ccccc2)C(=O)N[C@H](C(N)=O)CC(=O)NCCC[C@@H](NC(=O)[C@@H](N)Cc2ccc(O)cc2)C(=O)N[C@@H](Cc2ccccc2)C(=O)N1` [listing 1 of 2 here], for which the IC50 in experiment [1] stood at 111 nM; in experiment [2], 99.1 nM. Moreover, the Ki in experiment [3] is 42.2 nM; in experiment [4], 25.6 nM.

As for `NC(=O)[C@@H]1CC(=O)NCCC[C@@H](NC(=O)[C@@H](N)Cc2ccc(O)cc2)C(=O)N[C@@H](Cc2ccccc2)C(=O)N[C@H](C(N)=O)CC(=O)NCCC[C@@H](NC(=O)[C@@H](N)Cc2ccc(O)cc2)C(=O)N[C@@H](Cc2ccccc2)C(=O)N1` [listing 2 of 2 here], the Ke in experiment [5] amounted to 1.36 nM.

On to `NC(=O)[C@@H]1CCC(=O)NCCC[C@@H](NC(=O)[C@@H](N)Cc2ccc(O)cc2)C(=O)NCC(=O)N1`, for which the values for the IC50 in experiment [1] and in experiment [2] were 8750 nM and greater than 40000 nM, respectively. The figures for the Ki in experiment [3] and in experiment [4] were 4990 nM and 1760 nM, respectively.

`NC(=O)[C@@H]1CCCNC(=O)C[C@@H](NC(=O)[C@@H](N)Cc2ccc(O)cc2)C(=O)N[C@@H](Cc2ccccc2)C(=O)N1` (H-Y[dD]F[Orn]-NH2; lactam 2-4) [listing 1 of 2 here]: the results for the IC50 in experiment [1] and in experiment [2] were 522 nM and 8570 nM, respectively.

`NC(=O)[C@@H]1CCCNC(=O)C[C@@H](NC(=O)[C@@H](N)Cc2ccc(O)cc2)C(=O)N[C@@H](Cc2ccccc2)C(=O)N1` (H-Y[dD]F[Orn]-NH2; lactam 2-4) [listing 2 of 2 here] came in with a Ke in experiment [5] of 1.28 nM.
